Measurements published in ChEMBL document CHEMBL2176900, “Design and synthesis of a novel series of bicyclic heterocycles as potent γ-secretase modulators” (J Med Chem, 2012).
Values after ≈ are worked out from the molar mass of the structure shown.

Columns and labels:
[1] = tested on: Mus musculus; experiment: Inhibition of gamma-secretase in CD1 mouse assessed as total amyloid beta level in brain at 10 mg/kg, po at 24 hrs by ELISA relative to control; type: functional; design: scale not given: the % may be the effect or the level left
Summary of the method: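 Fasted male CD1 SPF mice were dosed orally at 10 or 30 mg/kg in 20% Captisol. Right hemisphere was homogenized in 0.4% DEA/50 mM NaCl and the high-speed supernatant neutralized. Aβtotal ELISA used N-terminal JRF/rAβ/2 capture, biotinylated 4G8 and streptavidin-peroxidase, then a fluorogenic substrate (ex 320/em 420 nm). Standards spanned 10000–0.3 pg/mL. Values are % change vs T = 0 h, n = 4.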

[2] = tested on: Mus musculus; experiment: Antialzheimer activity in CD1 mouse assessed as amyloid beta 42 level in brain at 30 mg/kg, po at 8 hrs by ELISA relative to control; type: functional
Summary of the method: (§1)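 Male CD1 SPF mice, fasted overnight, got a single oral dose of 10 or 30 mg/kg. At each time point the right brain hemisphere was homogenized in 0.4% DEA/50 mM NaCl with protease inhibitors and spun at 221300g for 50 min. The supernatant was neutralized with Tris-HCl pH 6.8. Aβ38 or Aβ42 was read by sandwich ELISA with a fluorogenic peroxidase substrate (ex 320/em 420 nm). Results are mean % change versus T = 0 h, n = 4.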

[3] = Plasma concentration in Sprague-Dawley rat at 10 mg/kg, po at 25 hrs by LC-MS/MS analysis; type: ADME, organism-based; design: dose 10 mg/kg, route oral
Summary of the method: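 Overnight-fasted male Sprague-Dawley rats (180–220 g) were given 10 mg/kg by gastric intubation of a 5 mg/mL suspension in 0.5% methocellulose. Blood was collected after decapitation at 2, 4, 7 and 25 h under isoflurane anaesthesia. Plasma compound was measured as in the mouse assay, n = 5.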

[4] = Oral bioavailability in CD1 Swiss mouse at 10 mg/kg; type: ADME, organism-based; settings: in vivo
[5] = biological target: Voltage-gated inwardly rectifying potassium channel KCNH2 (Homo sapiens, UniProt Q12809); experiment: Displacement of [3H]dofetilide to human ERG expressed in HEK293 cells; type: cell-based
[6] = tested on: Salmonella typhimurium; experiment: Genotoxicity against Salmonella typhimurium by AMES 2 test; type: toxicity, organism-based; settings: salmonella enterica subsp. enterica serovar typhimurium
[7] = Thermodynamic solubility in 0.01N HCl; settings: read-out: Therm_solubility
[8] = tested on: Rattus norvegicus; experiment: Antialzheimer activity in Sprague-Dawley rat assessed as amyloid beta 37 level in CSF at 10 mg/kg, po at 4 hrs by ELISA relative to control; type: functional
Summary of the method: (§2)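 Male Sprague-Dawley rats (180-220 g), fasted overnight, were given 10 mg/kg by gastric intubation as a 5 mg/mL suspension in 0.5% methocellulose. At 2, 4, 7 and 25 h, 50 μL CSF was taken from the cisterna magna under isoflurane, then brain was collected. Aβ37/38/40/42 were measured by MesoScale Discovery sandwich immunoassays. Results are mean % change versus T = 0 h, n = 5.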

[9] = Drug uptake in Sprague-Dawley rat brain at 10 mg/kg, po at 2 hrs by LC-MS/MS analysis; type: ADME, organism-based; design: dose 10 mg/kg, route oral; settings: read-out: Drug uptake
Summary of the method: (§3)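 Overnight-fasted male Sprague–Dawley rats (180–220 g) were dosed 10 mg/kg by gastric intubation of a 5 mg/mL suspension in 0.5% methocellulose. Rats were anesthetized with isoflurane, CSF was taken from the cisterna magna, then they were decapitated. Brain compound levels were measured as in the mouse assay. n = 5.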

[10] = tested on: Rattus norvegicus; experiment: Antialzheimer activity in Sprague-Dawley rat assessed as amyloid beta 40 level in brain at 10 mg/kg, po at 7 hrs by ELISA relative to control; type: functional; summary of the method: as §2
[11] = tested on: Rattus norvegicus; experiment: Antialzheimer activity in Sprague-Dawley rat assessed as amyloid beta 38 level in CSF at 10 mg/kg, po at 4 hrs by ELISA relative to control; type: functional; summary of the method: as §2
[12] = biological target: hERG (KCNH2) (Homo sapiens, UniProt Q12809); experiment: Inhibition of human ERG at 3 uM by patch clamp assay
Summary of the method: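 Potassium membrane current was recorded with an automated patch-clamp system at 3 μM, with a vehicle control.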

[13] = tested on: Rattus norvegicus; experiment: Antialzheimer activity in Sprague-Dawley rat assessed as amyloid beta 40 level in brain at 10 mg/kg, po at 4 hrs by ELISA relative to control; type: functional; summary of the method: as §2
[14] = Drug uptake in Sprague-Dawley rat brain at 10 mg/kg, po at 7 hrs by LC-MS/MS analysis; type: ADME, organism-based; design: dose 10 mg/kg, route oral; settings: read-out: Drug uptake; summary of the method: as §3
[15] = tested on: Rattus norvegicus; experiment: Antialzheimer activity in Sprague-Dawley rat assessed as amyloid beta 40 level in CSF at 10 mg/kg, po at 25 hrs by ELISA relative to control; type: functional; summary of the method: as §2
[16] = Fraction unbound in dog plasma; type: ADME, cell-free, Canis lupus familiaris
[17] = tested on: Rattus norvegicus; experiment: Antialzheimer activity in Sprague-Dawley rat assessed as amyloid beta 38 level in brain at 10 mg/kg, po at 25 hrs by ELISA relative to control; type: functional; summary of the method: as §2
[18] = tested on: Mus musculus; experiment: Antialzheimer activity in CD1 mouse assessed as amyloid beta 42 level in brain at 10 mg/kg, po at 8 hrs by ELISA relative to control; type: functional; summary of the method: as §1
[19] = tested on: Rattus norvegicus; experiment: Antialzheimer activity in Sprague-Dawley rat assessed as amyloid beta 38 level in CSF at 10 mg/kg, po at 2 hrs by ELISA relative to control; type: functional; summary of the method: as §2
[20] = tested on: Brain; experiment: Drug uptake in Sprague-Dawley rat brain at 10 mg/kg, po at 25 hrs by LC-MS/MS analysis; type: ADME, organism-based; design: dose 10 mg/kg, route oral; settings: in vivo, BLD = below limit of detection; summary of the method: as §3
[21] = Drug metabolism in dog liver microsomes at 1 uM after 15 mins by ion-trap mass spectrophotometry; type: ADME, Canis lupus familiaris, Microsome; settings: read-out: Drug metabolism
[22] = Plasma concentration in beagle dog at 20 mg/kg, po at 8 hrs; type: ADME, organism-based, Canis lupus familiaris; design: dose 20 mg/kg, route oral
[23] = Lipophilicity, log P of the compound; type: physicochemical; settings: octanol/water
[24] = tested on: Rattus norvegicus; experiment: Antialzheimer activity in Sprague-Dawley rat assessed as amyloid beta 38 level in brain at 10 mg/kg, po at 7 hrs by ELISA relative to control; type: functional; summary of the method: as §2
[25] = tested on: Plasma; experiment: Plasma concentration in CD1 mouse at 30 mg/kg, po at 48 hrs by LC-MS/MS analysis; type: ADME, organism-based; design: dose 30 mg/kg, route oral; settings: in vivo, BLD = below limit of detection
Summary of the method: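 Mice received a single 10 or 30 mg/kg oral dose. Plasma was sampled at several time points up to 48 h, with EDTA plasma obtained by centrifugation at 1900g, 10 min, 4 °C. Compound was quantified by LC-MS/MS, n = 4.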

[26] = tested on: Canis familiaris; experiment: Antialzheimer activity in beagle dog assessed as amyloid beta 42 level in cerebrospinal fluid at 20 mg/kg, po at 8 hrs by ELISA relative to control
[27] = tested on: Rattus norvegicus; experiment: Antialzheimer activity in Sprague-Dawley rat assessed as amyloid beta 38 level in brain at 10 mg/kg, po at 4 hrs by ELISA relative to control; type: functional; summary of the method: as §2

Voltage-gated inwardly rectifying potassium channel KCNH2, sequence (Q12809 whole entry): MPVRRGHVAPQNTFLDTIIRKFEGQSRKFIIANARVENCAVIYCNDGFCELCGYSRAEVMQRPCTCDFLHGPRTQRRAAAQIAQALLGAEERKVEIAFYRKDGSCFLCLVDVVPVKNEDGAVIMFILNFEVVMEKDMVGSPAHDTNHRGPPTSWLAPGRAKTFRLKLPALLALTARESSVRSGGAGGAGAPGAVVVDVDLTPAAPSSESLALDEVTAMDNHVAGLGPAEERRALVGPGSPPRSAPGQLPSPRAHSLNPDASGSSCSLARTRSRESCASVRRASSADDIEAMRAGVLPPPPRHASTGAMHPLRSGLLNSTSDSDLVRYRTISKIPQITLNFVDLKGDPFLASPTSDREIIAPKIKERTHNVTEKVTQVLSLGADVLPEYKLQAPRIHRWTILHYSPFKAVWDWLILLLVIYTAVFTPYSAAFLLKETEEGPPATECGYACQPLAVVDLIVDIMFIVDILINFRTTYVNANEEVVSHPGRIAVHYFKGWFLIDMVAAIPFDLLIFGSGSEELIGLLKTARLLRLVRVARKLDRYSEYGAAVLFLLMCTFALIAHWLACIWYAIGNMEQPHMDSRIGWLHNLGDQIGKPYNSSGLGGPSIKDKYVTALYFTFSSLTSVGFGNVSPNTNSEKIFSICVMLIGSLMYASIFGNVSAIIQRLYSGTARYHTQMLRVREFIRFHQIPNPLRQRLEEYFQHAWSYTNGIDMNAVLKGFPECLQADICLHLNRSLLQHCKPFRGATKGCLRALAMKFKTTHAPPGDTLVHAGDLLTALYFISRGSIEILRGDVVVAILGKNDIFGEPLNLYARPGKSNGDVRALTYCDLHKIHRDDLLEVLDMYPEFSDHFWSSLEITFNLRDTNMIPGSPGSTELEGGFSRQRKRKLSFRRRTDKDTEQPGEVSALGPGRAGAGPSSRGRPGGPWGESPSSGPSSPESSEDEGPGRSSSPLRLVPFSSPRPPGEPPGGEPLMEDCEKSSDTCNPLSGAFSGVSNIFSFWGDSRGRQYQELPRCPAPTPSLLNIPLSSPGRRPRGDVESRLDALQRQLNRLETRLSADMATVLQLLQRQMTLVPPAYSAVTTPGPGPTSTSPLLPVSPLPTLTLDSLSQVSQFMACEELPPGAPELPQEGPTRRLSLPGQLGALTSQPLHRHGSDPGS
hERG (KCNH2), sequence (Q12809 whole entry): as above

Compound: COc1nc(Nc2cccc3c2nc(-c2ccc(F)cc2)n3C)ccc1-n1cnc(C)c1
- Activity [1]: 94%
- Activity [2]: 29%
- concentration at 25 h [3]: 20 nM
- bioavailability [4]: 100%
- IC50 [5]: 8.5 µM
- Activity [6]: Non-toxic
- solubility thermodynamic [7]: 1170 µg/mL (≈ 2730 µM)
- Activity [8]: 955%
- concentration at 2 h [9]: 2500 nM
- Activity [10]: 66%
- Activity [11]: 179%
- inhibition at 3 µM [12]: 30%
- Activity [13]: 64%
- concentration at 7 h [14]: 2000 nM
- Activity [15]: 83%
- fraction unbound [16]: 0.0003
- Activity [17]: 105%
- Activity [18]: 50%
- Activity [19]: 162%
- Drug uptake [20]: BLD
- metabolised at 0.25 h, 1 µM [21]: 37%
- concentration at 8 h [22]: 1700 nM
- logP [23]: 5.25
- Activity [24]: 127%
- Cp [25]: BLD
- Activity [26]: 52%
- Activity [27]: 114%
